Hits are enriched below; roughly 1.4% of the tested compounds scored in any of these assays.
Neddyl block: inhibitors of human cullin neddylation; TR-FRET cullin neddylation, biochemical; inhibition, % at 25 µM; actives 0.58% (n = 360,000); AID 651699; in the data active means inhibition above about 36%
Target sequence (P61081 whole entry, looked up): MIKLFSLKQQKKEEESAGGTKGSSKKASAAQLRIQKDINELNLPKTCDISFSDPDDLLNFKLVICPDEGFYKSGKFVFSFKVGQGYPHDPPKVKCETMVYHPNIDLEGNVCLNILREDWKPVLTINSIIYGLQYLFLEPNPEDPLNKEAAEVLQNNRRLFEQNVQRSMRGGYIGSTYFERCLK
Target sequence (Q13564 whole entry, looked up): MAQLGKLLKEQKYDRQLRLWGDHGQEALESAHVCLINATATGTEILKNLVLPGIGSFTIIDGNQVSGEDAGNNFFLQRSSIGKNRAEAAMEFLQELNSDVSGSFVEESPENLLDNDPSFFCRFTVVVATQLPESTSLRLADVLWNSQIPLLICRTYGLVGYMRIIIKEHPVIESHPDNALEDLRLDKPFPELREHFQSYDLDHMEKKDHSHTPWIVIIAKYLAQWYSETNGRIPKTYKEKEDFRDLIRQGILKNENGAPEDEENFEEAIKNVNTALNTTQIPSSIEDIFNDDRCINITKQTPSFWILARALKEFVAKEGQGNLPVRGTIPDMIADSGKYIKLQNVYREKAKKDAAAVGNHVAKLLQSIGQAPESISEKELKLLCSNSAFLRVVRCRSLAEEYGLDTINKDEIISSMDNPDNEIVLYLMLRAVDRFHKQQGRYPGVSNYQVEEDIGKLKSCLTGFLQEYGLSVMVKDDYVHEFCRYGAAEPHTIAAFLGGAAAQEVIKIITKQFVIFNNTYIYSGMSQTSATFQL
UCH37 DUB inh: inhibitors of human deubiquitinating enzyme UCH37; actives 0.33% (n = 330,000); purified proteasome/UCH37, Ub-AMC cleavage fluorescence; inhibition, % (concentration not given with the values); AID 588478;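 active means mean inhibition over replicate wells above about 20%, limit read from the data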
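Schedule: 30 min plus 25 min, room temperature / Material: human UCH37 within purified proteasomes / Technique: AMC fluorescence intensity at 355/460 nm / Buffer or medium: pH 7.4 Tris-HCl (50 mM) with ovalbumin, ATP-MgCl2, DTT / Controls: wells without proteasome as full block, compound-free enzyme plus substrate as uninhibited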
CTSL1 counter: counter-screen for PFM18AAP inhibitors: inhibitors of F. hepatica cathepsin L1; recombinant F. hepatica cathepsin L1, Z-Leu-Arg-MCA fluorescence; AID 1906; actives 0.49% (n = 300,000); inhibition, % at 5.96 µM;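 active means inhibition above the mean of all tested compounds plus 3 SD, set per screening campaign, cut at about 17% in these data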
UBC9 SUMO inh: SUMOylation inhibition; P63279; inhibition, % at 35 µM; HTRF SUMOylation assay, SAE1/SAE2 + UBC9, in vitro; AID 2006; actives 0.36% (n = 290,000); in the data active means inhibition above about 50%, passing the limit was not always enough
Neddyl inh conf: confirmation of human cullin neddylation inhibitors. actives 13% (n = 1,800). shares compounds with Neddyl block. AID 652217. TR-FRET cullin neddylation biochemical assay. calls only at 25 µM; in the data active means inhibition above about 40%;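 further: neddylation substrate is the cullin 1 ring ligase complex with SKP2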
Hits are given with their value; 0 = inactive; - = no result shown; + = active, no number.

SMILES	Neddyl block	UCH37 DUB inh	CTSL1 counter	UBC9 SUMO inh	Neddyl inh conf
COc1ccc(OCC(=O)NN=Cc2ccc(N(C)C)cc2)cc1	-	0	-	-	-
COc1ccc(C)cc1NC(=O)C(OC(=O)CNC(=O)c1ccc(Br)cc1)c1ccccc1 (stereo not given)	0	0	17.6	0	-
NC(=S)NN=Cc1cn(-c2ccccc2)nc1-c1cccnc1	-	0	-	-	-
NC(=O)c1cccc(N=Cc2cc(Cl)cc(Cl)c2O)c1	38	0	-	0	0
CCOc1ccccc1N(CC(=O)NN=C(C)c1cccc(Br)c1)S(C)(=O)=O	-	0	-	-	-
COc1ccc(C(=O)Cn2c(=O)c(CCC(=O)O)nn3c4ccccc4nc23)cc1OC	39.1	0	0	0	+
CC(C)CN1C(=O)c2ccc(NC(=O)c3ccco3)cc2C1=O	0	0	0	0	-
COc1ccc(C=NNC(=O)CCNc2n[nH]c(=O)[nH]c2=O)c(OC)c1	-	0	-	-	-
COC(=O)c1ccc(COc2ccccc2C=NO)o1	-	0	-	-	-
COc1cc(C=NNC(=O)c2ccncc2)c([N+](=O)[O-])cc1OC	-	0	-	-	-
c1ccc(NN=C(Cc2ncc[nH]2)c2ccccc2)cc1	-	0	-	-	-
CC(=O)N1C(=O)c2cccc3cccc(c23)C(=O)N1C(C)=O	-	0	0	0	-
CON=C/C(C#N)=C/c1ccc(OC)c(OC)c1	-	0	-	-	-
Cc1cc(F)ccc1S(=O)(=O)Nc1ccccc1C(=O)NCc1cccnc1	43.7	0	0	0	0
CN1CCOc2c1cnn(CCO)c2=O	39.5	-	-	-	0
CC(/C=C/c1ccco1)=NNC(=O)Cc1cccs1	-	0	-	-	-
COCCCn1c(=O)c2sccc2n2c(CCCC(=O)NCc3cccc(OC)c3)nnc12	0	0	0	0	-
O=C1c2cccc3cccc(c23)C(=O)N1Cc1cccnc1	0	0	0	0	-
CCN1CCN(S(=O)(=O)c2ccc3c4c(cccc24)C(=O)N3CC)CC1	58	0	-	-	-
O=C(NCCCCCCNC(=O)c1ccccc1O)c1ccccc1O	0	0	0	0	-
COc1ccc2sc(-c3ccccc3OC)c(C#Cc3cncn3C)c2c1	0	0	-	-	-
CCCC(=O)OCCNc1cc(SCCC(=O)OC)c2nonc2c1[N+](=O)[O-]	0	0	0	74	-
CC(=O)NNC(=S)Nc1cc(S(=O)(=O)N(C)C)ccc1C	0	0	0	0	-
O=C(O)c1cc2cc(OCc3ccccc3)ccc2[nH]1	51.5	0	0	0	0
COc1ccc(-c2nn(-c3ccccc3)cc2C2CC(c3cccs3)=NN2C(=O)CCCC(=O)O)cc1 (stereo not given)	47.3	0	0	0	0
SMILES	Neddyl block	UCH37 DUB inh	CTSL1 counter	UBC9 SUMO inh	Neddyl inh conf
CC(=O)N(C)C1=C(N2CCOCC2)C(=O)c2ccccc2C1=O	0	22	0	0	-
Cc1nn(-c2ccccc2)c(Cl)c1C=NNC(=O)CNC(=O)c1ccccc1Cl	-	0	-	-	-
Cc1ccc(NC(=O)c2cc3ccccc3cc2O)cc1	43.1	0	0	0	0
COc1ccc(-c2cc(C(=O)N3CCCCCC3)c3ccccc3n2)c(OC)c1	41.8	0	0	0	-
CCN1C(=O)c2cccc3c(S(=O)(=O)NCc4ccco4)ccc1c23	51	0	0	0	0
COc1ccc(Br)c(C=NNC(=O)COc2ccc(-c3ccccc3)cc2)c1	-	0	-	-	-
COc1cc(C=NNC(=O)Nc2ccccc2)ccc1OC(C)=O	-	0	-	-	-
NC(=S)N/N=C/c1cn(-c2ccccc2)nc1-c1cccnc1	0	-	25	0	-
COc1ccc(-c2csc(NC(=O)c3cc(-c4cccs4)nc4ccccc34)n2)c(OC)c1	43.6	0	0	0	0
Cn1c(=O)cc(Nc2ccccc2)[nH]c1=O	0	0	0	0	-
Clc1ccc(/C=C/c2nc(Cl)c(-c3ccc(Cl)cc3)c(Cl)n2)cc1	41.1	-	0	0	0
CN(C)c1ccc(/C=N/NC(=O)CCCCCNC(=O)c2ccccc2)cc1	42.5	-	0	0	+
O=C(/C=C/c1ccco1)NC(=S)Nc1ccc(C(=O)O)cc1	0	0	0	0	-
CCN(CC)c1ccc(NC(=O)Nc2cccc3ccccc23)cc1	44	0	0	0	0
CCCCn1c2nc3ccccc3nc2c2c(=O)n(CC(C)C)cnc21	37.0	0	-	-	0
CC(Cn1cnc([N+](=O)[O-])n1)=NNC(=O)c1cccnc1	-	0	-	-	-
Cc1ccc(-n2c(SCC(=O)OC(C)C)nnc2-c2ccncc2)cc1	41	0	0	0	0
Cc1c(C#N)c(N)c(C(=O)c2ccccc2)n1Cc1ccccc1	0	0	0	0	-
CCOc1ccccc1C1C(C#N)=C(N)Oc2cc(N)ccc21 (stereo not given)	46.7	0	0	0	0
Cc1ccc(/C=C2\SC(=S)N(C3CCS(=O)(=O)C3)C2=O)o1 (stereo not given)	0	0	0	0	-
COc1cc2c(C#CCO)c(-c3ccc(C#N)cc3)oc(=O)c2cc1OC	75	0	-	-	+
COc1ccccc1C1C2=C(N=c3sc(=Cc4cccc(OCC(=O)O)c4)c(=O)n31)c1ccccc1CC2 (stereo not given)	-	0	-	-	-
N#Cc1nc(-c2ccco2)oc1NCc1ccco1	-	0	0	0	-
CC(=NNC(=O)C(=O)Nc1cccc(Cl)c1C)c1ccncc1	-	0	-	-	-
COc1ccc(C(=O)NC(=S)NNC(=O)[C@H]2C[C@@H]2c2ccccc2)cc1OC	39	0	0	0	0
SMILES	Neddyl block	UCH37 DUB inh	CTSL1 counter	UBC9 SUMO inh	Neddyl inh conf
Cc1ccc2oc(-c3cccc(NC(=O)Cc4cccs4)c3)nc2c1	0	0	0	0	-
COc1cccc(N(C(=O)c2snc(C(N)=O)c2N)C(C(=O)NCC2CCCO2)c2ccc(C)o2)c1 (stereo not given)	0	0	0	0	-
C#CCOc1ccc(C2C(C#N)=C(N)Oc3cc(O)ccc32)cc1 (stereo not given)	56.2	0	0	0	0
COc1cc(C=NNC(=O)c2cccc([N+](=O)[O-])c2)cc(OC)c1O	-	0	-	-	-
O=C(NN=Cc1ccc(-c2ccccc2[N+](=O)[O-])o1)c1cccnc1	-	0	-	-	-
COc1ccc(C=NNc2nncc3ccccc23)c(OC)c1	-	0	-	-	-
C=CCOc1ccccc1C=NO	-	0	-	-	-
CCOC(=O)c1[nH]c2ccc(C(=O)OC)cc2c1C(=O)OCC	39	0	0	0	0
COc1ccccc1-c1nnc(N)s1	41.0	0	0	0	0
Oc1ccc(C=Nc2cccc3ncccc23)c(O)c1	0	0	0	0	-
CSc1nncc(C(C)=NNc2cccc(C)c2)n1	-	0	-	-	-
O=C(N/N=C/c1ccc([N+](=O)[O-])o1)c1ccncc1	43.3	-	0	0	0
COc1cccc(C(c2c(NC(=O)c3ccccc3)sc(C)c2C)N2CCN(C)CC2)c1 (stereo not given)	41	0	0	0	0
